High-throughput results from PubChem.
CXCR6 inh = blocks human CXCR6 beta-arrestin recruitment; CHO-K1 PathHunter CXCR6 beta-arrestin, luminescence; O00574; 0.36% of 360,000 active; inhibition, % at 20 µM; in the data active = inhibition above about 34%, passing the limit was not always enough;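 also: antagonist mode with CXCL16 agonist at 10 nM final; 0% = 10 nM CXCL16 with DMSO and 100% = unstimulated wells without agonist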
Target sequence (O00574 whole entry, looked up): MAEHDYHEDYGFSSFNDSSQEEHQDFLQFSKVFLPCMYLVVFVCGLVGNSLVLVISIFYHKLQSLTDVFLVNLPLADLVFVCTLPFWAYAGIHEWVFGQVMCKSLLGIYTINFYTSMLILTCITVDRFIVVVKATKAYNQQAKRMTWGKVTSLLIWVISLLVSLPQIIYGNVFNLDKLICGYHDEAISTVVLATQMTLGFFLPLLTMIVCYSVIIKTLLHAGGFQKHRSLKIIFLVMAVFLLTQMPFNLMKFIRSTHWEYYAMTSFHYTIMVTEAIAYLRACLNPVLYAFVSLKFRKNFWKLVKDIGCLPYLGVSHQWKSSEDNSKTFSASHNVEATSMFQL
APJ ag = activates the human apelin receptor APJ; P35414; CHO-K1 APJ PathHunter beta-arrestin, luminescence; 0% DMSO wells, 100% apelin; activation, % at 20 µM; 0.11% of 330,000 active; AID 2520;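 active = activation more than six SD over the plate average, tested at 20 µM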;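 also: 0% = DMSO alone and 100% = apelin-13 at 10 nM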
Target sequence (P35414 whole entry, looked up): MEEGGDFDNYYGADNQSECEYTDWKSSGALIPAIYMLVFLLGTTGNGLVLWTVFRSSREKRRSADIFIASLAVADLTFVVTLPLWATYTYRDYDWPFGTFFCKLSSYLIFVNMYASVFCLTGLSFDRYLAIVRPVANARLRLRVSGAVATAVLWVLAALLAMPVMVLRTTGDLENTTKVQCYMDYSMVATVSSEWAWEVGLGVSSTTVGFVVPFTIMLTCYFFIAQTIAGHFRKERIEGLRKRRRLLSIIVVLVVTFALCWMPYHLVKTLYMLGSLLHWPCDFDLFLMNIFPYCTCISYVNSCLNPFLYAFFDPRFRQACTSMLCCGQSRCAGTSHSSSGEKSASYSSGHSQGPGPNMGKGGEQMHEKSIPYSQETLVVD
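Material: engineered CHO-K1 APJ arrestin reporter cells; amount: 1000 CHO-K1 reporter cells seeded per well; incubation: compound stimulation 90 min at 25 °C, detection 60 min; signal: luminescent beta-gal fragment complementation, chemiluminescent substrate; read-out basis: APJ agonist activity; controls: DMSO-only wells as negative, 10 nM Apelin-13 as positive control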
CCR6 antag = antagonists of human CCR6 receptor; P51684; CHO-K1 CCR6 PathHunter beta-arrestin, luminescence, CCL20-stimulated; inhibition, % at 20 µM; 0.49% of 340,000 active; AID 493098;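 active = compounds whose inhibition of the agonist-driven luminescence signal at 20 µM reaches about 50%, limit read from the data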;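 also: cells stimulated with CCL20 at 14 nM final; plate controls were DMSO with CCL20 for no effect and DMSO without agonist for full effect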
HTR2A ag = agonists of mouse serotonin 5-HT2A receptor (HTR2A) | P35363 | CHO-K1 mHTR2A beta-arrestin complementation, luminescence; percent of 30 µM serotonin response | AID 624169 | activation, % at 7.6 µM | 0.66% of 360,000 active;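 active = activation above a run cutoff, the mean activation of all tested compounds plus 3 SD, cut at about 14% in these data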;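 also: 0% = plate median of compound wells and 100% = 30 µM serotonin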
EBI2 block = antagonists of human EBI2 receptor; EBI2 beta-arrestin recruitment, luminescence, 7a,25-OHC stimulated; AID 651636; P32249; 0.81% of 360,000 active; inhibition, % at 5 µM; in the data active = inhibition above about 38%;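 also: enzyme fragment complementation signal reports receptor beta-arrestin coupling in cells; 0% = agonist plus DMSO wells and 100% = wells without agonist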
APJ antag = APJ receptor antagonism. P35414. CHO-K1 APJ beta-arrestin complementation, luminescence. inhibition, % at 20 µM. 0.32% of 330,000 active;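 active = inhibition above about 40% at 20 µM, limit read from the data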;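 also: cells challenged with 10 nM apelin-13 agonist together with compound; plate controls were apelin-13 plus DMSO wells for no effect and DMSO wells lacking apelin-13 for full effect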
MOR ag counter = counter-screen for mouse HTR2A agonists: human mu opioid receptor agonists | shares compounds with HTR2A ag | U2OS OPRM1 beta-arrestin PathHunter, luminescence; DMSO 0%, DAMGO 9.3 µM 100% | activation, % at 9.3 µM | 5.3% of 2,300 active;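 active = mean activation above the mean of DMSO-only wells plus 3 SD, cut at about 0.5% in these data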
m5-HT2A ag conf = confirmation of mouse HTR2A serotonin receptor agonists. shares compounds with HTR2A ag. CHO-K1 PathHunter beta-arrestin recruitment, luminescence; DMSO 0%, 30 µM serotonin 100%. activation, % at 7.6 µM. 19% of 2,300 active. AID 624381;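 active = mean activation across triplicates above the hit threshold derived in the original primary screen, cut at about 15% in these data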
An asterisk follows results filed as active; . = no result shown. Rows were chosen to be rich in hits. Some 2.2% of all compounds tested hit in one or more screens of this group.

SMILES	CXCR6 inh	APJ ag	CCR6 antag	HTR2A ag	EBI2 block	APJ antag	MOR ag counter	m5-HT2A ag conf
O=C(Nc1ccc2[nH]ccc2c1)c1cccs1	3.5	-1.3	-6.4	15.2*	-12.3	9.6	0.9*	2.1
Cc1ccc2c(c1)CCCN2S(=O)(=O)c1cccc(C(=O)Nc2ccccc2C(=O)O)c1	-0.9	5.5	.	14.9*	-6.5	-8.9	-0.6	13.4
C=CCN1CCc2nc(N)sc2CC1	6.5	.	5.0	50.0*	-4.4	.	-0.6	151.1*
COc1cccc(C(=O)N2CCC[C@@H]2C(=O)N2CCC[C@H]2C(=O)NCc2ccncc2)c1	-6.1	.	.	-0.7	2.8	.	.	.
COc1cc2nc(Cl)nc(N3CCN(C)CC3)c2cc1OC	.	-2.6	.	.	.	-0.4	.	.
O=C(CNC(=O)c1ccccc1F)OCCCOC(=O)CNC(=O)c1ccccc1F	0.0	-3.8	2.8	15.2*	3.6	-5.5	-0.2	1.6
Cc1ccc(NC(=O)C2(C)CCN2Cc2cccc3c2OCO3)cc1O (stereo not given)	-4.3	.	.	-8.4	2.8	.	.	.
O=[N+]([O-])c1ccc(Oc2ccc(C(F)(F)F)cn2)cc1	-11.2	-3.0	13.0	4.3	8.3	0.8	.	.
CCN1C(=O)[C@H]2[C@@H](c3ccc(C)cc3)N[C@]3(CCCN(Cc4ccc(Cl)cc4)C3=O)[C@H]2C1=O	0.2	.	.	-5.1	2.7	.	.	.
COc1ccc(C(C)NC(=O)C2CCN(CCOc3ccc(Cl)cc3Cl)CC2)cc1OC (stereo not given)	-1.2	.	.	-4.2	-3.3	.	.	.
CCc1ccc(NC(=O)CSc2nc3nc(C)cc(C)n3n2)cc1	-2.0	-3.6	8.6	17.5*	-9.9	-6.3	-0.5	-1.8
COc1ccc(OC)c(CCNC(=O)c2ccc(NC3=NC4CS(=O)(=O)CC4S3)cc2)c1 (stereo not given)	-13.4	-3.3	3.8	16.9*	-6.6	12.7	0.3	0.2
O=C(N[C@@H]1CC[C@@H](CCNC(=O)C2CCOCC2)O[C@@H]1CO)c1ccncc1	.	.	.	2.0	-15.7	.	.	.
O=C(COC(=O)CNC(=O)c1ccccc1F)NCCNC(=O)COC(=O)CNC(=O)c1ccccc1F	-1.0	10.0	2.7	-6.1	-1.7	12.3	.	.
Cc1ccc(Cc2c(-c3ccccc3)nc3cc(C)c(Br)c(C)n23)cc1	-2.2	.	.	-3.1	-4.1	.	.	.
COC(=O)c1ccc(C(=O)N2CCCCCC2(C)C(=O)NC(C)C)cc1 (stereo not given)	-6.3	.	.	-0.8	-5.6	.	.	.
c1ccc(COc2ccc(CN3CCN(c4ccccn4)CC3)cc2)cc1	-6.6	-2.1	-1.5	26.8*	-13.3	20.7	-0.6	98.5*
Cc1ccc(NC(=O)CN2CCOCC2)cc1	1.6	-3.6	2.0	14.5*	-0.9	18.3	-0.5	-0.2
Cc1ccc(-n2[nH]c(C)c(/C=N/c3ccccn3)c2=O)cc1	1.5	2.1	5.9	3.9	2.3	11.5	.	.
CC(C)(C)c1ccc(S(=O)(=O)Nc2ccc(C(O)(C(F)(F)F)C(F)(F)F)cc2)cc1	2.7	.	.	-1.9	19.6	.	.	.
O=S(=O)(NCCSc1ccccc1)c1cccs1	-3.9	-2.6	-7.9	15.0*	3.2	17.7	-0.8	-5.3
Cc1ccc(F)cc1-c1cc2nc(NCCCN(C)C)n(C)c(=O)c2s1	-2.8	.	.	3.3	3.4	.	.	.
CCOC(=O)N1CCC(N2C(=O)c3ccc(C(=O)NCc4ccco4)cc3C2=O)CC1	7.1	-5.0	6.5	23.1*	3.2	-6.8	-0.5	-3.9
COC(=O)c1cc2c(ccn2-c2ccc(F)cc2)n1Cc1ccc(C#N)cc1	12.4	-2.7	13.6	0.5	41.3	-10.7	.	.
O=C(c1[nH]c(C(F)(F)F)nc1-c1ccccc1)N1CCc2ccccc2C1	-11.8	.	.	0.3	-8.3	.	.	.
SMILES	CXCR6 inh	APJ ag	CCR6 antag	HTR2A ag	EBI2 block	APJ antag	MOR ag counter	m5-HT2A ag conf
COCCN(C(=O)COC(=O)C1CCCCC1)c1c(N)n(Cc2ccccc2)c(=O)[nH]c1=O	4.9	.	.	16.0*	-17.0	.	-0.6	-4.2
O=C(c1ccc2ncsc2c1)N1CCN(c2nc3ccccc3s2)CC1	-7.9	0.7	7.6	0.3	6.0	13.9	.	.
COc1ccccc1N1CCN(C(=O)c2cc(C)on2)CC1	-3.1	-1.6	-8.9	-4.1	-16.7	-7.4	.	.
COc1cc(CN2CCN(c3ncccn3)CC2)cc(OC)c1	8.1	-1.4	16.7	20.7*	3.4	8.6	-0.5	121.1*
COc1cc(S(=O)(=O)N2CCCCC2)ccc1NC(=O)c1ccccc1Cl	1.5	0.7	22.8	-5.2	6.2	8.8	.	.
CCc1ccc(CNC(=O)C2CCN(S(=O)(=O)N3CCCCC3)CC2)cc1	9.0	.	.	-2.5	39.2	.	.	.
Clc1ccc(CN2CCN(c3ncccn3)CC2)cc1	-3.5	-3.1	4.0	28.8*	-6.3	-3.9	0.1	116.6*
CCCn1c(N)cc(=O)n(CCC)c1=O	1.4	-3.5	0.1	15.8*	10.2	-2.6	-0.7	-4.5
CC(C)C[C@H]1CN=C(N(C)C)N1CCCCc1ccccc1	5.8	-5.9	3.5	19.7*	-5.7	-34.2	-0.5	-3.4
CC(C)(C)NS(=O)(=O)c1cc(C(=O)Nc2sccc2C#N)ccc1Cl	-0.8	-3.6	6.4	18.1*	2.8	16.0	-0.4	15.2*
CN(C)Cc1c(C(C)(C)O)[nH]c2ccc(C(F)(F)F)cc12	5.8	-3.2	10.1	23.1*	-10.2	9.4	-0.6	19.8*
CCCS(=O)(=O)NC(=O)C1(C)CCN(C(=O)C2(c3ccc(Cl)cc3)CCCC2)C1 (stereo not given)	3.4	.	.	16.5*	0.7	.	0.0	1.8
CCCCN(C(=O)c1cccc(S(=O)(=O)N2CCN(C)CC2)c1)c1c(N)n(CCC)c(=O)[nH]c1=O	-3.3	-5.3	0.0	16.2*	-11.4	9.8	-0.7	1.1
Cc1cccc2c1-c1sc(C(=O)Nc3ccccc3N3CCN(C)CC3)cc1CO2	2.1	-2.7	19.8	-10.2	6.7	14.7	.	.
